Key:
[1] = tested on: mice (immobility in FST); assay: Forced swimming test; format: in vivo, Kunming mice; settings: for Antidepressant activity in FST, significance compared with the control group: mice, 40 mg kg^-1; for Relationship between dose and antidepressant activity in FST: mice, 10, 20 and 40 mg kg^-1 (Fig. 3)
How it was run: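 Kunming mice (18–22 g) with free access to food and water; test compound in 0.5% methylcellulose or DMSO, given by intraperitoneal or subcutaneous injection at 40 mg kg−1; fluoxetine as positive control; test time 0.5 h. Read-out is immobility duration (s) and DID (%), compared with the control group by one-way ANOVA. A dose series of 10, 20 and 40 mg kg−1 was also run.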

[2] = target: T1, 5-HT1A receptor (Homo sapiens, UniProt P08908); assay: biochemical
T1 sequence (P08908 1-422): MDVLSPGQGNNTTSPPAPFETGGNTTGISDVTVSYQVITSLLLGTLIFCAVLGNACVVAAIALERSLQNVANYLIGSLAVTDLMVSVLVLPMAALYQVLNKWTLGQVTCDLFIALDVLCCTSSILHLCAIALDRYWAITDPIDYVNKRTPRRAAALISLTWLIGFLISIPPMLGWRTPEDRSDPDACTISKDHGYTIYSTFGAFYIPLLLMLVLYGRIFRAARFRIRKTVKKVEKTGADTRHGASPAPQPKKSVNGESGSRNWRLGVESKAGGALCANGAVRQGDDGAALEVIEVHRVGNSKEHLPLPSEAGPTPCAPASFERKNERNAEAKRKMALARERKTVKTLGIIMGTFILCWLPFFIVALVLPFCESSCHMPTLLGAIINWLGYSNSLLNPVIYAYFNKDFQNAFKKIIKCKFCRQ

[3] = tested on: mice (immobility in TST); assay: Tail suspension test; format: in vivo; settings: 40 mg kg^-1, n = 8 (Fig. 4)
How it was run: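 Tail suspension test in Kunming mice (18–22 g), used as a second behavioural-despair model to confirm FST findings. Test compound at 40 mg kg−1 in 0.5% methylcellulose or DMSO, injected intraperitoneally or subcutaneously; fluoxetine at the same dose as positive control. Groups compared with control by one-way ANOVA.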

[4] = tested on: 5-HT concentration in the mice brain; assay: Determination of brain 5-HT concentration by ELISA; format: in vivo; settings: 40 mg kg^-1, 1 h after administration, n = 8 (Fig. 5)
[5] = tested on: spontaneous locomotor activity of mice; assay: Open-field test; format: in vivo; settings: 40 mg kg^-1, administered 1 h before the test, n = 8 (Fig. 6)
How it was run: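 Kunming mice given test compound at 40 mg kg−1 (0.5% methylcellulose or DMSO vehicle; intraperitoneal or subcutaneous) 1 h before placement in a novel open field. Spontaneous activity is counted as line crossings (locomotion), rearing (standing on hind legs) and grooming. n = 8 per group, values as mean ± SEM.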

Ki [2] [nM] | SMILES | Antidepressant activity in FST, significance compared with the control group [1] | other results
 | O=C1CCc2ccc(OCc3nnc(SCc4ccc(F)cc4)o3)cc2N1 [Compound 5f, 7-((5-((4-Fluorobenzyl)thio)-1,3,4-oxadiazol-2-yl)methoxy)-3,4-dihydroquinolin-2(1H)-one] | significant | 
1.77 ± 0.14 | O=C1CCc2ccc(OCc3nnc(SCc4ccc(Cl)cc4)o3)cc2N1 [Compound 5g, 7-((5-((4-Chlorobenzyl)thio)-1,3,4-oxadiazol-2-yl)methoxy)-3,4-dihydroquinolin-2(1H)-one] |  | 
2.73 ± 0.22 | O=C1CCc2ccc(OCc3nnc(SCc4ccc(C(F)(F)F)cc4)o3)cc2N1 [Compound 5h, 7-((5-((4-Trifluoromethylbenzyl)thio)-1,3,4-oxadiazol-2-yl)methoxy)-3,4-dihydroquinolin-2(1H)-one] |  | 
2.01 ± 0.18 | CC(=O)Nc1cccc(OCc2nnc(SCc3ccccc3Cl)o2)c1 [Compound 10e, N-(3-((5-((2-Chlorobenzyl)thio)-1,3,4-oxadiazol-2-yl)methoxy)phenyl)acetamide] | high significant | 
 | CC(=O)Nc1cccc(OCc2nnc(SCc3cccc(Cl)c3)o2)c1 [Compound 10f, N-(3-((5-((3-Chlorobenzyl)thio)-1,3,4-oxadiazol-2-yl)methoxy)phenyl)acetamide] | significant | 
1.68 ± 0.13 | CC(=O)Nc1cccc(OCc2nnc(SCc3ccc(Cl)cc3)o2)c1 [Compound 10g, N-(3-((5-((4-Chlorobenzyl)thio)-1,3,4-oxadiazol-2-yl)methoxy)phenyl)acetamide] | high significant | Antidepressant activity in TST [3]: highly significant; Effect on brain 5-HT concentration [4]: significantly (p < 0.05) increased the 5-HT concentration; Exploratory activity in open-field test (crossing, rearing, grooming) [5]: no significant difference; Relationship between dose and antidepressant activity in FST [1]: as the dose increases, the antidepressant activity increases
4.14 ± 0.16 | CC(=O)Nc1cccc(OCc2nnc(SCc3ccc(C(F)(F)F)cc3)o2)c1 [Compound 10j, N-(3-((5-((4-Trifluoromethylbenzyl)thio)-1,3,4-oxadiazol-2-yl)methoxy)phenyl)acetamide] | high significant | 
 | CC(=O)Nc1cccc(OCc2nnc(SCc3ccc(C)cc3)o2)c1 [Compound 10m, N-(3-((5-((4-Methylbenzyl)thio)-1,3,4-oxadiazol-2-yl)methoxy)phenyl)acetamide] | significant | 
 | CNCCC(Oc1ccc(C(F)(F)F)cc1)c1ccccc1 (centres unmarked) [Fluoxetine, reference compound] |  | Effect on brain 5-HT concentration [4]: significantly (p < 0.05) increased the 5-HT concentration; Relationship between dose and antidepressant activity in FST [1]: as the dose increases, the antidepressant activity increases

From publication PMC9056355 (RSC Advances, 2020)
